# Screening results as filed in PubChem.
# PfM18AAP inh = PfM18AAP inhibitors, malaria aminopeptidase, primary screen, biochemical, QFRET, recombinant enzyme | AID 1822, 2009 | H-Glu-NHMec fluorogenic cleavage | M18 aspartyl aminopeptidase (Plasmodium falciparum 3D7) | 290,000 tested, 1.2% active | inhibition, % at 7.35 µM;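 active = inhibition above the campaign mean inhibition over all tested compounds plus 3 SD, cut at about 28% in these data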;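 also: 0% = plate median of test compound wells and 100% = 2 mM ZnCl2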
# CHOP inh = inhibitors of CHOP promoter induction, primary screen, cell-based, unfolded protein response, luciferase reporter; 220,000 tested, 3.8% active; inhibition, % at 10 µM; CHO-K1 CHOP-promoter luciferase, tunicamycin-induced, 15-18 h;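 active = compounds that reduced the stress-induced luciferase reporter signal by more than about 70% of percent inhibition, limit read from the data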;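 also: 0% = tunicamycin plus vehicle and 100% = wells without tunicamycin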
# p97 ATPase inh = inhibitors of human p97 ATPase, primary screen, biochemical. inhibition, % at 8 µM. 220,000 tested, 0.42% active. recombinant p97 ATPase, Kinase-Glo ATP luminescence, 3 h. Transitional endoplasmic reticulum ATPase (Homo sapiens), P55072. AID 1481, 2009; in the data active = inhibition above about 15%;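 also: 0% = DMSO vehicle and 100% = wells lacking enzyme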
# Target sequence (P55072 whole entry, looked up): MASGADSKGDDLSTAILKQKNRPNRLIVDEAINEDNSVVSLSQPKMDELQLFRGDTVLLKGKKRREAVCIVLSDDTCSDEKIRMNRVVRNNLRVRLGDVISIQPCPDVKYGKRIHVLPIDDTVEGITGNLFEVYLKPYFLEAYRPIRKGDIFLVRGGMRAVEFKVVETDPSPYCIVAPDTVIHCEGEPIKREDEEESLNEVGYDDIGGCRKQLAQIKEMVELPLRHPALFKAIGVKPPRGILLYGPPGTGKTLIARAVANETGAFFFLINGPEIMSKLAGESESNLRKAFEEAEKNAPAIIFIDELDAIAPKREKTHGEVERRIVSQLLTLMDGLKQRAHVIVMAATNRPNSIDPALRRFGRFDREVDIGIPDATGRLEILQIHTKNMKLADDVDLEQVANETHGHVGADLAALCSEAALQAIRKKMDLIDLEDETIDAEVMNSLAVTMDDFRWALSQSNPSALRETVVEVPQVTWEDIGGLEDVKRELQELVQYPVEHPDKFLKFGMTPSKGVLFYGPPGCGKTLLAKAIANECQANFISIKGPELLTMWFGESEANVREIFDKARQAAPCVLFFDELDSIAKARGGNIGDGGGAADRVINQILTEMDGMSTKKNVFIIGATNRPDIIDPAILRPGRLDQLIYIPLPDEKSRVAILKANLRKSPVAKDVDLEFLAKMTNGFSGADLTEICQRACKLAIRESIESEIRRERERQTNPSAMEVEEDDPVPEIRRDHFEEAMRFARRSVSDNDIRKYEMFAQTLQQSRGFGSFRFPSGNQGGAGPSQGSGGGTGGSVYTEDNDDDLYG
# HCV NS3 hel inh = inhibitors of HCV NS3 helicase, primary screen, biochemical, Cy5 molecular beacon fluorescence. Hepatitis C virus NS3 helicase. NS3 helicase DNA unwinding. inhibition, % at 10.9 µM. 290,000 tested, 0.56% active. AID 1800, 2009;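 active = inhibition above the mean of all tested compounds plus 3 SD, set per campaign, cut at about 35% in these data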;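 also: 0% = DMSO wells and 100% = thioflavine S control wells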
#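 Control set: DMSO versus 110 µM thioflavine S; Material: NS3 helicase fragment of HCV; Measured by: Cy5 fluorescence at 0 and 60 min, beacon hairpin quenching; Read-out basis: percent inhibition from t60/t0 fluorescence ratio; Times: reaction time 60 min, 25 °C; Repeats: single replicate; Compound dosing: single dose, 10.9 µM nominal final, DMSO 0.8% final.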
# UPR CHOP act = activators of apoptotic CHOP UPR arm, primary screen, cell-based, CHO-CHOP luciferase reporter, luminescence, uHTS. activation, % at 10 µM. 330,000 tested, 0.34% active. UPR activation; percent of tunicamycin response over DMSO baseline;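 active = at 10 µM dose, activation of 40% or more, normalized to positive control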;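 also: 100% = tunicamycin at 10 µg/mL and 0% = DMSO alone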
#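 Dosing – one dose, 10 µM in 0.5% DMSO · System – CHO-CHOP cells, stable luciferase reporter of PERK-eIF2a-CHOP signalling · Input – 500 cells/well · Control set – tunicamycin 10 µg/mL final as positive, DMSO-only wells as negative · Timing – 6 h compound treatment, 37 °C · Measure – % activation vs tunicamycin · Technique – luminescence read with Steady-Glo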
# UPR XBP1 act = activators of adaptive XBP1 UPR arm, primary screen, cell-based, CHO-XBP1 luciferase reporter, luminescence, uHTS; IRE1-XBP1 UPR activation; percent of tunicamycin response, DMSO as zero; activation, % at 20 µM; 330,000 tested, 0.33% active;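 active = versus positive control, 20 µM dose yields 30% or more activation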;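 also: 100% = tunicamycin at 10 µg/mL and 0% = DMSO only wells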
#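 Signal: luciferase luminescence; Assay system: CHO-XBP1 luciferase reporter cells; Amount: one thousand reporter cells per well; Dosing: 20 µM single concentration, DMSO 1%; Benchmarks: high control tunicamycin 10 µg/mL final, low control DMSO vehicle only; Schedule: 6 h compound exposure at 37 °C, 5% CO2; Evaluation: percent activation relative to tunicamycin reference.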
# * = called active by the depositor; / = no result given. This is a sample that favours compounds with a hit; in the whole collection about 4.5% have one here.
SMILES,PfM18AAP inh,CHOP inh,p97 ATPase inh,HCV NS3 hel inh,UPR CHOP act,UPR XBP1 act
COc1ccc(CNC(=O)CCCC(=O)Nc2cccc(Br)c2)cc1,-21,/,/,-3,5,-3
NC(=O)CC(NC(=O)Cc1cccc2ccccc12)c1ccc(N2CCN(c3ccccc3)CC2)c([N+](=O)[O-])c1 (stereo unspecified),/,87*,/,/,4,-3
O=C(Nc1ccc(Br)cc1)C1CCCN(C2=NS(=O)(=O)c3ccccc32)C1 (stereo unspecified),/,/,/,/,3,-1
O=C(Nc1ccccc1)c1ccc(CN2CCc3ccccc3C2)cc1,-8,-31,-6,-15,4,3
COc1cccc(-c2c(C(=O)N/N=C(\C)COc3ccccc3)nnn2-c2nonc2N)c1,3,/,/,-5,-2,-5
CN1CCN(C(=O)c2ccc(CSc3nc4ccncc4n3Cc3ccc(F)cc3)cc2)CC1,-2,4,16*,-2,0,-1
COC(=O)c1ccc(-n2cc(-c3ccc(OC)cc3)[nH]c2=S)cc1,28*,35,-6,3,/,/
COc1ccc(N2CC(O)=C(c3nc(-c4ccc(Br)cc4)cs3)C2=N)cc1,1,10,1,4,15,58*
Clc1ccc(C2=CC(c3ccco3)n3ncnc3N2)cc1 (stereo unspecified),10,-8,3,6,0,1
Cc1oc2c(c1C(=O)NCc1cccnc1)C(=O)c1ccccc1C2=O,6,104*,6,-4,-6,-8
CC(C(=O)NC1=NCCS1)N1C(=O)C2CC=CCC2C1=O (stereo unspecified),-4,83*,4,0,2,2
CCN(C(=O)CSc1nc(C)c(C)c(C)n1)C1CCS(=O)(=O)C1 (stereo unspecified),/,/,/,/,0,-2
CCOC(=O)c1ccc(NC(=O)Cn2nnc(-c3ccc(F)cc3)n2)cc1,0,81*,2,-21,-5,0
O=C(/C=C/c1ccccc1Cl)c1cccnc1,28*,-24,1,-6,2,3
COc1ccccc1-c1ccc(/C=C2/C=C(C)OC2=O)o1,-5,-29,3,15,6,3
Cc1c(OCC(=O)NC2CCN(Cc3ccccc3)CC2)ccc2c3c(c(=O)oc12)CCC3,1,/,/,-18,-1,-5
O=C(N/N=C/c1cccc([N+](=O)[O-])c1)c1cc(-c2ccc3c4c(cccc24)CC3)n[nH]1,0,-1,6,-5,-1,-2
CC(C)(C)NC(=S)Nc1ccc(Nc2ccccc2)cc1,18,73*,0,-43,2,-3
COc1ccc(NC(=O)/C(=C\c2ccncc2)NC(=O)c2ccccc2)cc1,8,4,4,-10,0,-4
S=C(Nc1cccc(Cl)c1Cl)N1CCCC1,-5,/,/,1,3,-1
Cc1ccc(O)c(C(=O)c2cnn(C(=O)c3cccc(S(=O)(=O)N(C)C)c3)c2)c1,/,/,/,/,-1,0
Cc1ccc2nc(NC(=O)CCCC(=O)O)sc2c1,-1,82*,6,-1,-7,-5
CC1=NNC(=O)/C1=C\c1cn(-c2ccccc2)nc1-c1cccs1,45*,110*,-1,-4,-9,-9
CC1CCCC(C)N1C(=O)c1cc(-c2ccc3c(c2)OCO3)on1 (stereo unspecified),2,/,/,9,4,-4
C=CCc1ccccc1OCC(O)CN1CCN(CCN2C(=O)c3cccc4cccc(c34)C2=O)CC1 (stereo unspecified),-7,86*,-11,-56,2,-1
SMILES,PfM18AAP inh,CHOP inh,p97 ATPase inh,HCV NS3 hel inh,UPR CHOP act,UPR XBP1 act
CCN(CCNC(=O)C1CCN(Cc2nc(-c3ccc(Cl)cc3)oc2C)CC1)c1ccccc1,-9,85*,-10,-47,2,19
CCn1cc(-c2ccccc2)c(C(=O)O)c1-c1ccc(OC)cc1,/,/,/,/,0,-5
O=C(O)c1nn(CC(=O)N(C2CCCCC2)C2CCCCC2)c(=O)c2ccccc12,-8,93*,2,1,3,-3
O=C(CN(Cc1ccco1)C(=O)c1ccc(Cl)cc1)Nc1ccc(Cl)c(Cl)c1,-1,93*,0,-11,2,0
CC(C)CN(C(=O)COC(=O)CN1C(=O)c2ccccc2C1=O)c1c(N)n(Cc2ccccc2)c(=O)[nH]c1=O,/,/,/,/,-2,2
CC1(C)COC(c2cccn2Cc2ccc(F)cc2Cl)=N1,-2,85*,-11,-3,1,0
COc1nc(Nc2cccc(C)c2)nc(N2CCCCC2)n1,-1,71*,0,-6,2,2
CCCCNC(=O)CSc1nc2ccccc2n1S(=O)(=O)c1ccc(Cl)cc1,4,75*,3,-2,2,1
CCC(=O)Nc1nnc(SCC(=O)NC2CCCC2)s1,0,/,/,-2,-1,-4
CCC(C)(C)NC(=O)CN(C(=O)CNS(=O)(=O)c1ccc(F)cc1)c1ccc2c(c1)OCCO2,-1,/,/,-1,0,4
COc1ccc(NS(=O)(=O)c2ccc(N3CCCC3=O)cc2)cn1,-2,3,9,3,-1,-2
C=CCn1c(-c2ccc(S(=O)(=O)N3CCOCC3)cc2)csc1=Nc1ccccc1,-7,72*,-1,-1,1,3
O=C(CCc1c[nH]c2ccccc12)N1CCN(c2ccc(O)cc2)CC1,31*,31,10,11,-1,2
CNc1c(NS(=O)(=O)c2cc(OC)ccc2OC)c(=O)oc2ccccc12,9,/,/,30,-1,-1
CCOc1cc(C(=O)OCC(=O)Nc2cc(C)on2)ccc1OCC(C)C,6,94*,0,3,0,-3
CCCCNC(=S)NNC(=O)c1ccoc1C,29*,-30,-1,8,2,-1
COC(=O)c1ccccc1NC(=O)C1COc2ccccc2O1 (stereo unspecified),4,33,-3,2,3,2
O=C(CSc1ncccn1)NCC1CCCO1 (stereo unspecified),3,/,/,-3,2,-5
O=S(=O)(NCC(c1ccccc1)N1CCC(O)CC1)c1ccc(Cl)cc1 (stereo unspecified),-4,/,/,-2,-1,-2
CSc1ccccc1NC(=O)Nc1cccc(Cl)c1Cl,2,88*,-6,25,2,10
Cc1cc(C)nc(NS(=O)(=O)c2ccc(NC(=O)CN3C(=O)C4CC=CCC4C3=O)cc2)n1 (stereo unspecified),3,10,2,-3,2,3
